The subject of data set [1] is Mus musculus. In words: Compound was tested for toxicity by rotarod assay method in mice 30 min after ip administration of 600 mg/kg; no activity. Set-up: dose 600 mg/kg, route intraperitoneal. The note with it: in vivo, 0.5 h. The class given is organism-based.
The subject of data set [2] is Mus musculus. In words: Anticonvulsant activity against maximal electroshock (MES) induced seizures in mice 30 minutes after ip administration of 600 mg/kg; A=Active. Set-up: dose 600 mg/kg. The class given is functional, organism-based. The gist of the method: (§1)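 Male Carworth Farms No. 1 mice were dosed ip with compound in 30% polyethylene glycol 400, at 30, 100 and 300 mg/kg and sometimes 600 mg/kg, and tested 30 min and 4 h later. A drop of 0.9% saline went in the eye, then 60-cycle AC at 50 mA was given for 0.2 s via corneal electrodes. Protection meant abolition of hind limb tonic extension.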

For data set [3], the system named is Mus musculus. In words: Anticonvulsant activity against subcutaneous pentylenetetrazole induced convulsions in mice 4 hr after ip administration of 600 mg/kg. The format is functional, organism-based. On the set-up: dose 600 mg/kg. A digest of the protocol:
(§2)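 Male Carworth Farms No. 1 mice were dosed ip with compound in 30% PEG 400, at 30–600 mg/kg, and read at 30 min and 4 h. Pentylenetetrazole was given at 85 mg/kg as a 0.5% solution sc in the posterior midline. Protection meant no single episode of clonic spasms lasting at least 5 s over a 30-min observation.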

Data set [4] has as its system Mus musculus. In words: Anticonvulsant activity against maximal electroshock (MES)-induced seizures in mice 4 hours after ip administration of 300 mg/kg; A=Active. The class given is functional, organism-based. On the set-up: dose 300 mg/kg. A digest of the protocol:
as §1

The subject of data set [5] is Mus musculus. In words: Compound was tested for toxicity by rotarod assay method in mice after intraperitoneal administration after 4 hours at 600 mg/kg; no activity. On the set-up: dose 600 mg/kg, route intraperitoneal. The format is organism-based. To be noted: in vivo, ip.
Data set [6] relates to Mus musculus. In words: Anticonvulsant activity against subcutaneous pentylenetetrazole induced convulsions in mice 30 min after ip administration of 600 mg/kg. The format is functional, organism-based. Set-up: dose 600 mg/kg. A digest of the protocol:
as §2

A short description of data set [7]: Protective index measured as the ratio between TD50 and ED50. The class given is ADME.
Data set [8] has as its system Mus musculus. In words: (§3) Compound for toxicity by rotarod assay method in mice after administration. The format is organism-based. To be noted: in vivo. A digest of the protocol:
(§4)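 Neurologic deficit was tested in male Carworth Farms No. 1 mice 30 min and 4 h after ip dosing in 30% PEG 400, at 30–600 mg/kg. Each mouse was placed on a 1-in.-diameter knurled plastic rod turning at 6 rpm. Toxicity meant failing to stay on the rod for 1 min.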

The subject of data set [9] is Mus musculus. In words: Anticonvulsant activity against maximal electroshock (MES) induced seizures in mice 30 minutes after ip administration of 300 mg/kg; A=Active. On the set-up: dose 300 mg/kg. The class given is functional, organism-based. A digest of the protocol:
as §1

The subject of data set [10] is Mus musculus. In words: Compound was tested for toxicity by rotarod assay method in mice 30 min after ip administration of 300 mg/kg; A=Active. Set-up: dose 300 mg/kg, route intraperitoneal. To be noted: in vivo, 0.5 h. The format is organism-based.
Data set [11] has as its system Mus musculus. In words: Compound was tested for toxicity by rotarod assay method in mice after intraperitoneal administration after 4 hours; A=Active. The class given is organism-based. To be noted: in vivo, ip.
Data set [12] deals with Mus musculus. In words: Anticonvulsant activity against maximal electroshock (MES) induced seizures in mice 4 hours after ip administration of 600 mg/kg; A=Active. On the set-up: dose 600 mg/kg. The format is functional, organism-based. A digest of the protocol:
as §1

Data set [13] has as its system Mus musculus. In words: Anticonvulsant activity against sc pentylenetetrazole induced convulsions in mice 30 minutes after ip administration of 600 mg/kg; A=Active. The class given is functional, organism-based. Set-up: dose 600 mg/kg. The gist of the method:
as §2

The test system of data set [14] is Mus musculus. In words: Compound was tested for toxicity by rotarod assay method in mice 4 hours after ip administration of 600 mg/kg; NA=No activity. The format is organism-based. Set-up: dose 600 mg/kg, route intraperitoneal. To be noted: in vivo.
The test system of data set [15] is Mus musculus. In words: Compound was tested for toxicity by rotarod assay method in mice 30 min after ip administration of 600 mg/kg; No activity. The class given is organism-based. On the set-up: dose 600 mg/kg, route intraperitoneal. The note with it: in vivo, 0.5 h.
In data set [16] the test system is Mus musculus. In words: Anticonvulsant activity against maximal electroshock (MES) induced seizures in mice 4 hours after ip administration of 600 mg/kg. On the set-up: dose 600 mg/kg. The format is functional, organism-based. A digest of the protocol: as §1
The test system of data set [17] is Mus musculus. In words: Compound was tested for toxicity by rotarod assay method in mice 4 hours after ip administration of 600 mg/kg; A=Active. On the set-up: dose 600 mg/kg, route intraperitoneal. The class given is organism-based. The note with it: in vivo.
Data set [18] deals with Mus musculus. In words: Anticonvulsant activity against sc pentylenetetrazole-induced convulsions in mice 30 minutes after ip administration of 300 mg/kg; A=Active. The format is functional, organism-based. Set-up: dose 300 mg/kg. A digest of the protocol: as §2
For data set [19], the system named is Mus musculus. In words: Anticonvulsant activity against maximal electroshock (MES) induced seizures in mice 30 minutes after ip administration of 100 mg/kg; A=Active. The class given is functional, organism-based. Set-up: dose 100 mg/kg. A digest of the protocol: as §1
For data set [20], the system named is Mus musculus. In words: Anticonvulsant activity against sc pentylenetetrazole-induced convulsions in mice 4 hr after ip administration of 600 mg/kg; A=Active. The format is functional, organism-based. Set-up: dose 600 mg/kg. The gist of the method: as §2
In data set [21] the test system is Mus musculus. In words: Anticonvulsant activity against maximal electroshock (MES) induced seizures in mice 4 hours after ip administration of 100 mg/kg; A=Active. The format is functional, organism-based. On the set-up: dose 100 mg/kg. A digest of the protocol: as §1
The test system of data set [22] is Mus musculus. In words: Compound was tested for toxicity by rotarod assay method in mice 30 min after ip administration of 600 mg/kg; A=Active. The format is organism-based. To be noted: in vivo, 0.5 h. Set-up: dose 600 mg/kg, route intraperitoneal.
The species entered for data set [23] is Mus musculus. In words: Anticonvulsant activity against maximal electroshock (MES)-induced seizures in mice. The class given is functional. A digest of the protocol:
as §1

For data set [24], the system named is Mus musculus. In words: Anticonvulsant activity against maximal electroshock (MES) induced seizures in mice 30 minutes after ip administration of 30 mg/kg; A=Active. The class given is functional, organism-based. On the set-up: dose 30 mg/kg. The gist of the method:
as §1

Data set [25] can be described thus: as §3. The format is organism-based. The note with it: mouse, in vivo. A digest of the protocol:
as §4

Data set [26] relates to Mus musculus. In words: Anticonvulsant activity against maximal electroshock (MES) induced seizures in mice […] after ip administration of 600 mg/kg; NA=No activity. The class given is functional, organism-based. On the set-up: dose 600 mg/kg. The gist of the method:
as §1

In data set [27] the test system is Mus musculus. In words: Compound for anticonvulsant activity against subcutaneous pentylenetetrazole-induced convulsions in mice after administration. The note with it: sc. The class given is functional. A digest of the protocol: as §2
Data set [28] deals with Mus musculus. In words: Compound for anticonvulsant activity against maximal electroshock (MES)-induced seizures in mice after administration. The format is functional. The gist of the method:
as §1

Values joined by “and” are separate entries in the source; they are usually repeats but may differ in a detail not shown here. Equal entries are not always repeated. Active and inactive are the calls of the source. No cut-off for these calls is given here.

For `Cc1cccc(C(C)C)c1NC(=O)c1cccc(N)c1`, the Toxicity entry in the data set with Mus musculus [1] and in the data set on Mus musculus [5] was “Not Active” throughout. Further, the Anticonvulsant activity result with Mus musculus [2] and with Mus musculus [4] was “Active” in each case. Also, the Anticonvulsant activity entry with Mus musculus [3] and in the data set on Mus musculus [6] was “inactive” throughout.

Regarding `CC(NC(=O)c1ccc(N)cc1)c1ccccc1` (stereo not drawn), the PI in data set [7] was 9.5 and 4.1. Besides, in the data set on Mus musculus [8], the TD50 stood at 170.78 mg/kg.

As to `CC(C)c1ccccc1NC(=O)c1cccc(N)c1`, the Anticonvulsant activity entry in the data set on Mus musculus [9] and with Mus musculus [12] was “Active” each time. For the same compound, the Toxicity result in the data set with Mus musculus [10] and in the data set on Mus musculus [11] was “Active” each time. In addition, the Anticonvulsant activity result with Mus musculus [3] and with Mus musculus [6] was “inactive” in each case.

With `Cc1ccc(NC(=O)c2cccc(N)c2)cc1C`, the Anticonvulsant activity entry with Mus musculus [2] and with Mus musculus [13] was “Active” throughout. The Anticonvulsant activity entry with Mus musculus [3] and in the data set on Mus musculus [16] was “inactive” in each case. Also, the Toxicity result with Mus musculus [14] and in the data set with Mus musculus [15] was “Not Active” throughout.

Turning to `Cc1cccc(NC(=O)c2cccc(N)c2)c1`, the Toxicity entry with Mus musculus [17] and in the data set on Mus musculus [10] was “Active” in each case. In addition, the Anticonvulsant activity result with Mus musculus [18], in the data set on Mus musculus [19], in the data set with Mus musculus [12] and in the data set on Mus musculus [20] was “Active” each time.

Regarding `Cc1cccc(C)c1NC(=O)c1cccc(N)c1`, the Toxicity entry in the data set on Mus musculus [17] and in the data set with Mus musculus [22] was “Active” in each case. Moreover, the Anticonvulsant activity entry in the data set with Mus musculus [3] and in the data set with Mus musculus [6] was “inactive” in each case. For the same compound, the Anticonvulsant activity entry in the data set on Mus musculus [21] and in the data set with Mus musculus [24] was “Active” each time. Moreover, the selectivity ratio in data set [7] (read-out: PI) was 21.1. This compound also displayed a median effective dose (ED50) in the data set listed under Mus musculus [23] of 13.5 mg/kg. In addition, the TD50 in data set [25] is 285 mg/kg.

With `Cc1cccc(NC(=O)c2ccccc2N)c1C`, the Anticonvulsant activity entry with Mus musculus [3], in the data set on Mus musculus [26] and in the data set with Mus musculus [16] was “inactive” in each case. Also, the Toxicity entry is “Active” with Mus musculus [22] and “Not Active” in the data set with Mus musculus [14]. The Anticonvulsant activity result in the data set on Mus musculus [13] is “Active”.

As for `CCCC(CCC)C(=O)O` [VALPROIC ACID], the ED50 in the data set on Mus musculus [27] is 149 mg/kg; in the data set on Mus musculus [28], 272 mg/kg.

The values above are taken from ChEMBL document CHEMBL1123352, “Anticonvulsant activity of 2- and 3-aminobenzanilides” (J Med Chem, 1986).
